The text below walks through data of ChEMBL document CHEMBL1129065, “Longimicins A-D: novel bioactive acetogenins from Asimina longifolia (annonaceae) and structure-activity relationships of asimicin type of annonaceous acetogenins” (1996).

Converted amounts (≈) assume the structure as drawn.

One may read the LC50 as the concentration that kills 50% of the test population. Low values mean greater toxicity, high ones lower toxicity.

What all share (assay type): functional
The test system of one test is A498. Briefly: Cytotoxicity concentration against human kidney carcinoma A-498 cell line. Particulars: read-out: ED50 (the source's name). In a few lines:
(§1)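 7-day MTT cytotoxicity assay in human tumor cells, run at the Purdue Cancer Center cell culture lab under standard protocols. Samples serially diluted and each concentration tested in duplicate. ED50 calculated from the averaged values per concentration. Adriamycin included as positive control in every experiment.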

A further test concerns PC-3. Briefly: Cytotoxicity concentration against human prostate […] PC-3 cell line. Conditions: read-out: ED50 (the source's name). In a few lines:
as §1

The test system of a further test is Culicidae. Briefly: Lethal concentration required against bioactivity using yellow fever mosquito larvae assay.
In a further test the test system is HT-29. The test can be described thus: Cytotoxicity concentration against human colon […] HT-29 cell line. Particulars: read-out: ED50 (the source's name). Summed up:
as §1

Another test has as its system A549. Briefly: Cytotoxicity concentration against human lung carcinoma A-549 cell line. Conditions: read-out: ED50 (the source's name). Summed up:
as §1

Another test deals with Artemia. Briefly: Lethal concentration required against bioactivity using brine shrimp lethality test.
Another test deals with MCF7. Briefly: Cytotoxicity concentration against human breast carcinoma MCF-7 cell line. Conditions: read-out: ED50 (the source's name). In a few lines: as §1
For the next test, the system named is MIA PaCa-2. The test can be described thus: Cytotoxicity concentration against human pancreatic carcinoma PaCa-2 cell line. Conditions: read-out: ED50 (the source's name). Summed up: as §1

Consider `CCCCCCCCCCCC[C@@H](O)[C@H]1CC[C@H]([C@H]2CC[C@H]([C@H](O)CC[C@H](O)CCCCCCCC3=C[C@H](C)OC3=O)O2)O1`, for which the EC50 is 0.0353 µg/mL (≈ 0.0567 µM) in the test on A498; 0.000242 µg/mL (≈ 0.000388 µM) with PC-3; 0.0116 µg/mL (≈ 0.0186 µM) in the test with HT-29; 0.000493 µg/mL (≈ 0.000791 µM) with A549; 0.215 µg/mL (≈ 0.345 µM) in the test with MCF7. Also, the figures for the LC50 in the test on Culicidae and in the test with Artemia were 8.29 µg/mL (≈ 13.3 µM) and 4.58 µg/mL (≈ 7.35 µM), respectively.

Take `CCCCCCCCCC[C@@H](O)[C@H]1CC[C@H]([C@H]2CC[C@H]([C@H](O)CCCCCCCC[C@@H](O)CC3=C[C@H](C)OC3=O)O2)O1` [PARVIFLORIN]: the EC50 amounted to 0.549 µg/mL (≈ 0.923 µM) with HT-29 and 1.72 µg/mL (≈ 2.89 µM) with MCF7. The molecule also registered a 50% lethal concentration (LC50) with Artemia of 0.088 µg/mL (≈ 0.148 µM).

For `COc1cccc2c1C(=O)c1c(O)c3c(c(O)c1C2=O)C[C@@](O)(C(=O)CO)C[C@@H]3O[C@H]1C[C@H](N)[C@H](O)[C@H](C)O1` [DOXORUBICIN], the EC50 in the test on A498 stood at 0.0663 µg/mL (≈ 0.122 µM); in the test on PC-3, 0.287 µg/mL (≈ 0.528 µM); in the test on HT-29, 0.0494 µg/mL (≈ 0.0909 µM); in the test on A549, 0.0262 µg/mL (≈ 0.0482 µM); in the test with MIA PaCa-2 it was 0.034 µg/mL (≈ 0.0626 µM); in the test on MCF7, 0.194 µg/mL (≈ 0.357 µM). The LC50 in the test with Artemia is 0.26 µg/mL (≈ 0.478 µM).

As for `CCCCCCCCCCC(O)C1CCC(C2CCC(C(O)CCCCCCCC[C@H](O)CC3=C[C@@H](C)OC3=O)O2)O1` (stereo partly specified) [ASIMICIN], the LC50 in the test with Culicidae amounted to 3.04 µg/mL (≈ 5.11 µM); with Artemia it was 0.026 µg/mL (≈ 0.0437 µM). Besides, the results for the EC50 in the test with A549 and in the test with MCF7 were 0.00843 µg/mL (≈ 0.0142 µM) and 0.852 µg/mL (≈ 1.43 µM), respectively.

With `CCCCCCCCCCCC[C@@H](O)[C@H]1CC[C@H]([C@H]2CC[C@H]([C@H](O)CCCCCC[C@@H](O)CC3=C[C@H](C)OC3=O)O2)O1`, the EC50 with A498 was found to be 0.064 µg/mL (≈ 0.108 µM); in the test on PC-3, 2.2 µg/mL (≈ 3.7 µM); in the test with HT-29 it was 0.00332 µg/mL (≈ 0.00558 µM); in the test with A549 it was 0.143 µg/mL (≈ 0.24 µM); in the test on MIA PaCa-2, 0.0792 µg/mL (≈ 0.133 µM); with MCF7 it was 0.0154 µg/mL (≈ 0.0259 µM). The median lethal concentration (LC50) in the test with Culicidae stood at 30.4 µg/mL (≈ 51.1 µM); in the test on Artemia, 7.34 µg/mL (≈ 12.3 µM).

`CCCCCCC[C@H]1CC[C@H](CCCC[C@@H](O)[C@H]2CC[C@H](CCC[C@H](O)[C@@H](O)CCCCCCCC3=C[C@H](C)OC3=O)O2)O1` [ASIMIN] had an LC50 in the test with Artemia of 0.0046 µg/mL (≈ 0.00738 µM).

In the case of `CCCCCCCCCCCCCC[C@@H](O)[C@H]1CC[C@H]([C@H]2CC[C@H]([C@H](O)CCCC[C@@H](O)CC3=C[C@H](C)OC3=O)O2)O1`, the EC50 in the test with A498 is 0.127 µg/mL (≈ 0.213 µM); in the test with PC-3, 2.96 µg/mL (≈ 4.98 µM); with HT-29 it was 1 µg/mL (≈ 1.68 µM); in the test on A549 it was 0.455 µg/mL (≈ 0.765 µM); in the test on MIA PaCa-2, 1.09 µg/mL (≈ 1.83 µM); with MCF7, 0.088 µg/mL (≈ 0.148 µM). The values for the LC50 in the test with Culicidae and with Artemia were 75.7 µg/mL (≈ 127 µM) and 9.42 µg/mL (≈ 15.8 µM), respectively.

With `CCCCCCCCCCCCCC[C@@H](O)[C@H]1CC[C@H]([C@H]2CC[C@H]([C@H](O)CCCCCC[C@@H](O)CC3=C[C@H](C)OC3=O)O2)O1`, the EC50 in the test with A498 was found to be 0.544 µg/mL (≈ 0.873 µM); in the test with PC-3, 0.0701 µg/mL (≈ 0.113 µM); in the test with HT-29, 0.525 µg/mL (≈ 0.843 µM); in the test with A549 it was 0.295 µg/mL (≈ 0.474 µM); with MIA PaCa-2, 0.0173 µg/mL (≈ 0.0278 µM); in the test on MCF7, 0.889 µg/mL (≈ 1.43 µM). For the same molecule, the LC50 in the test with Culicidae stood at 141 µg/mL (≈ 226 µM); with Artemia, 18.7 µg/mL (≈ 30 µM).
